According to ChEMBL document CHEMBL4014327 (J Med Chem, 2017):
≈ marks a conversion by molar mass, not a printed value.

How the values were obtained:
[1] = Apparent intrinsic clearance in human liver microsomes; format: ADME, microsome; settings: read-out: CLH(app)
[2] = Apparent permeability in RRCK cells from apical to basolateral side; format: ADME, cell-based, Canis lupus familiaris, MDCKII-LE; settings: dog, MDCK
Method in brief: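 RRCK cell monolayer permeability assay; apparent permeability reported in cm/s.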

[3] = Lipophilicity, log D of compound; format: physicochemical; settings: octanol/water
[4] = Fraction unbound in rat plasma; format: ADME, cell-free
Method in brief: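 Fraction unbound in plasma measured by equilibrium dialysis.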

[5] = Solubility of compound in simulated fasted state intestinal fluid at pH 6.5; format: physicochemical
Method in brief: (§1)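 Solubility of crystalline material measured in phosphate-buffered saline pH 6.7, unbuffered water pH 8.1 and simulated fasted-state intestinal fluid pH 6.5, reported in μg/mL.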

[6] = Solubility of compound in water at pH 8.1; format: physicochemical; method in brief: as §1
[7] = Half life in Wistar Han rat at 5 mg/kg, po administered as single dose; format: ADME, organism-based; settings: in vivo
[8] = Half life in Beagle dog at 1 mg/kg, iv administered as single dose; format: ADME, organism-based, Canis lupus familiaris; settings: in vivo
[9] = Half life in Beagle dog at 5 mg/kg, po administered as single dose; format: ADME, organism-based, Canis lupus familiaris; settings: in vivo
[10] = Half life in cynomolgus monkey at 5 mg/kg, po administered as single dose; format: ADME, organism-based, Macaca fascicularis; settings: in vivo
CYP2C9 = CYP2C9 (Homo sapiens, UniProt P11712); assay: Inhibition of CYP2C9 in human liver microsomes at 3 uM; format: ADME
Cynomolgus monkey = assay: Plasma clearance in cynomolgus monkey at 1 mg/kg, iv administered as single dose; format: ADME, organism-based, Macaca fascicularis; settings: in vivo
[11] = Volume of distribution at steady state in Wistar Han rat at 1 mg/kg, iv administered as single dose; format: ADME, organism-based; settings: in vivo, read-out: Vdss
Method in brief: (§2)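 Single-dose pharmacokinetic study in male animals, with iv and separate oral administration. Steady-state volume of distribution was derived from plasma concentrations after the iv dose.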

[12] = Volume of distribution at steady state in cynomolgus monkey at 1 mg/kg, iv administered as single dose; format: ADME, organism-based, Macaca fascicularis; settings: in vivo, read-out: Vdss; method in brief: as §2
[13] = biological target: T1, Interleukin-1 receptor-associated kinase 4 (Homo sapiens) (UniProt Q9NWZ3); assay: Inhibition of recombinant human full length His-tagged IRAK4 expressed in baculovirus at 200 nM
T1 sequence (whole entry): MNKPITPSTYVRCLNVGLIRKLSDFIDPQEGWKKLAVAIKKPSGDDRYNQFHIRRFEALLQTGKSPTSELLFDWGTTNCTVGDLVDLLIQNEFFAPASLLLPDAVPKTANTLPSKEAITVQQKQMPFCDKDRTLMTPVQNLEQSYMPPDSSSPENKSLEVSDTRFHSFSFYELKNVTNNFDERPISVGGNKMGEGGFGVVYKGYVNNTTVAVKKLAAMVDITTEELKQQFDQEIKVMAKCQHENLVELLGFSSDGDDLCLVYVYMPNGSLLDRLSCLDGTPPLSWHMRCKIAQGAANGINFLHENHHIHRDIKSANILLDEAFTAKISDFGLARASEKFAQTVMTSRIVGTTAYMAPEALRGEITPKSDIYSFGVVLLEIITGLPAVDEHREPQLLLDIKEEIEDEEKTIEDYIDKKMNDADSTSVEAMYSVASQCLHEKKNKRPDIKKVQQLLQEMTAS

[14] = biological target: MAP kinase-interacting serine/threonine-protein kinase 2 (Homo sapiens) (UniProt Q9HBH9); assay: Inhibition of N-terminal-GST-tagged human full length MNK2 expressed in baculovirus at 200 nM
[15] = biological target: Dual specificity protein kinase CLK4 (Homo sapiens) (UniProt Q9HAZ1); assay: Inhibition of recombinant human full length GST-tagged CLK4 expressed in baculovirus at 200 nM
Sequence of Dual specificity protein kinase CLK4 (Homo sapiens) (Q9HAZ1 whole entry, looked up): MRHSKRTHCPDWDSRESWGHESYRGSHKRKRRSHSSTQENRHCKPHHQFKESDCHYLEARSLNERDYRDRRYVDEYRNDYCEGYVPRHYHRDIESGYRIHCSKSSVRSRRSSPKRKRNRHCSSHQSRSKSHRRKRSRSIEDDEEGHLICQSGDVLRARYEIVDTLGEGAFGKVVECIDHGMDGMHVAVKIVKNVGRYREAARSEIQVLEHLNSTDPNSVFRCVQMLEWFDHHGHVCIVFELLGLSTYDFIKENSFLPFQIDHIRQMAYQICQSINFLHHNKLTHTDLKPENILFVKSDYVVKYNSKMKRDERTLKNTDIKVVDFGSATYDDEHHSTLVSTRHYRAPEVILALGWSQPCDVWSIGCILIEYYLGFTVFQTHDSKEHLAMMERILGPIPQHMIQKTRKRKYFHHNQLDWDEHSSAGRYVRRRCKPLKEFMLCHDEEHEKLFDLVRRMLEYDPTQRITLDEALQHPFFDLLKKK

[16] = biological target: Interleukin-1 receptor-associated kinase 3 (Homo sapiens) (UniProt Q9Y616); assay: Inhibition of IRAK3 in human THP1 cell lysate at 200 nM
[17] = biological target: Casein kinase I isoform gamma-2 (Homo sapiens) (UniProt P78368); assay: Inhibition of CK1gamma2 in human THP1 cell lysate at 200 nM
[18] = biological target: Phosphatidylinositol 5-phosphate 4-kinase type-2 gamma (Homo sapiens) (UniProt Q8TBX8); assay: Inhibition of PIPK2C in human THP1 cell lysate at 200 nM
Sequence of Phosphatidylinositol 5-phosphate 4-kinase type-2 gamma (Homo sapiens) (Q8TBX8 whole entry): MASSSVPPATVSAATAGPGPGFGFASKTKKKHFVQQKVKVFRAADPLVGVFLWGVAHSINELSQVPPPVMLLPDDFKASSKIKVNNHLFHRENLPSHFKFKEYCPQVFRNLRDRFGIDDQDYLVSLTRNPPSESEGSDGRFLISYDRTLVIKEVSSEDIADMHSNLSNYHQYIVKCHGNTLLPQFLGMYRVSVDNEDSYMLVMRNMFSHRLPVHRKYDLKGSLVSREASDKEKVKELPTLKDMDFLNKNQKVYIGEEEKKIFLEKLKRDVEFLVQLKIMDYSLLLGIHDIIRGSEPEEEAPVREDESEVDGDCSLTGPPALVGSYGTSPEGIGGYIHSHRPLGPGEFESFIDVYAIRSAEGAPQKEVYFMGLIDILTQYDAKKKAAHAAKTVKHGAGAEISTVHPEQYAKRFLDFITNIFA

[19] = biological target: Casein kinase I delta/epsilon (Homo sapiens) (UniProt P48730+P49674); assay: Inhibition of CK1-delta/epsilon in human THP1 cell lysate at 200 nM
hERG (KCNH2) = hERG (KCNH2) (Homo sapiens, UniProt Q12809); assay: Inhibition of human ERG at 100 uM by voltage clamp assay
Sequence of hERG (KCNH2) (Q12809 whole entry): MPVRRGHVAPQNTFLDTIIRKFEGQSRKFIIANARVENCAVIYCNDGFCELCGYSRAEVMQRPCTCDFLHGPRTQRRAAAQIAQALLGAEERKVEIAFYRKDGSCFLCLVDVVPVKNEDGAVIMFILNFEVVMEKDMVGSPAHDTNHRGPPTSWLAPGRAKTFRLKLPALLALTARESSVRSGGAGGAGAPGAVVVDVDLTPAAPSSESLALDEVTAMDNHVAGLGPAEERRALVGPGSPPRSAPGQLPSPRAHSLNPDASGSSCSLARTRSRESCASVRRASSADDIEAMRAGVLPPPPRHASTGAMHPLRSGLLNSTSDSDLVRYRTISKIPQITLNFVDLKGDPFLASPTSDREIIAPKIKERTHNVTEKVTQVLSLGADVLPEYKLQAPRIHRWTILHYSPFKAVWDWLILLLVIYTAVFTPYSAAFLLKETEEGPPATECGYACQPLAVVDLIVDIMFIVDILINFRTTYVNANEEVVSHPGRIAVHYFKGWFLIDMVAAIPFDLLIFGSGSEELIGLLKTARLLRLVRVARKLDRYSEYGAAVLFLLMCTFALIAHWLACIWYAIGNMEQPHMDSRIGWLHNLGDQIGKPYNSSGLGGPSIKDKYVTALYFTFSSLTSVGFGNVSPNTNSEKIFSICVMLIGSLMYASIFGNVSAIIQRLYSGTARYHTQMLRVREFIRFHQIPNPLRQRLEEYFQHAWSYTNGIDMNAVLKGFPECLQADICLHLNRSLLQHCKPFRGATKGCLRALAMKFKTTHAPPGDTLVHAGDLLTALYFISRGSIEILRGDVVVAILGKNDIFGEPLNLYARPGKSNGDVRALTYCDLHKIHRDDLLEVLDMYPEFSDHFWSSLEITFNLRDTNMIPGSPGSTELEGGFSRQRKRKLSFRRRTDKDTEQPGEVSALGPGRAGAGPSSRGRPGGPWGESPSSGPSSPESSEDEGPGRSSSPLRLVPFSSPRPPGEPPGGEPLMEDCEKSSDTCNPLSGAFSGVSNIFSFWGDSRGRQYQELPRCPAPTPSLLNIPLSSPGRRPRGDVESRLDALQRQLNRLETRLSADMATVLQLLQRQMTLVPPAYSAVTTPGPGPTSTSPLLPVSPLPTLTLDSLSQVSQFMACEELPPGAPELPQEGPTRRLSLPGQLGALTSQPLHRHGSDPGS
Method in brief: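 hERG current measured by voltage clamp, test compound at 100 μM; percent current inhibition.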

Cytochrome P450 1A2 = Cytochrome P450 1A2 (Homo sapiens, UniProt P05177); assay: Time dependent inhibition of CYP1A2 in human liver microsomes at 100 uM; format: ADME
Sequence of Cytochrome P450 1A2 (P05177 whole entry): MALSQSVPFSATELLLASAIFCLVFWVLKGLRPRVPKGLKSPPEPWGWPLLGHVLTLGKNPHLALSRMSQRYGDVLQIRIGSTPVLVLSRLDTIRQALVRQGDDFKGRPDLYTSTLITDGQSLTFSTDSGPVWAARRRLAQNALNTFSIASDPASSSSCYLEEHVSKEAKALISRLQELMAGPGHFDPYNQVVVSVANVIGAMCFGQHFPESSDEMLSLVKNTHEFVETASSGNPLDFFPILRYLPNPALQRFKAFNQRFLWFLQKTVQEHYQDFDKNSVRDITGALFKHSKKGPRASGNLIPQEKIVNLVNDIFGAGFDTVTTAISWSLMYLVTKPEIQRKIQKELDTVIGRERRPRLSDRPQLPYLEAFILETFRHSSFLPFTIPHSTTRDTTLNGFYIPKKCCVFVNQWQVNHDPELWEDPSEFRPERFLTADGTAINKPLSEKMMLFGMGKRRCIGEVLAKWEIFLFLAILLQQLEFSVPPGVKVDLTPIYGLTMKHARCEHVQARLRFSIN
Method in brief: (§3)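 Time-dependent inhibition assessed in pooled human liver microsomes with probe substrates, test compound at 100 μM.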

Cytochrome P450 2B6 = Cytochrome P450 2B6 (Homo sapiens, UniProt P20813); assay: Time dependent inhibition of CYP2B6 in human liver microsomes at 100 uM; format: ADME; method in brief: as §3
Sequence of Cytochrome P450 2B6 (P20813 whole entry): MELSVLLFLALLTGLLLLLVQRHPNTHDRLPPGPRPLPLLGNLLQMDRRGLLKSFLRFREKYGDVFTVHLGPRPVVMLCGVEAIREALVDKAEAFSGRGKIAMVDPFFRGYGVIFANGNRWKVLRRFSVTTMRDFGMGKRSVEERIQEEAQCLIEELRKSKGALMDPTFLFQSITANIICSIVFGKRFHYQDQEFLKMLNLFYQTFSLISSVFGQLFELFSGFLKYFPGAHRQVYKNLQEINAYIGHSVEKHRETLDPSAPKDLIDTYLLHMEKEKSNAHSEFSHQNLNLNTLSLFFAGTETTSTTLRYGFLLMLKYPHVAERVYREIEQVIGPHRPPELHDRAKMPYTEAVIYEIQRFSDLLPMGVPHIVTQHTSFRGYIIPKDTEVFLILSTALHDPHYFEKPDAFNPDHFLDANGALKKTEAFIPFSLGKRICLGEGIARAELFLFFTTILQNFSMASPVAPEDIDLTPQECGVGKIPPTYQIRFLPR

Cytochrome P450 2C8 = Cytochrome P450 2C8 (Homo sapiens, UniProt P10632); assay: Time dependent inhibition of CYP2C8 in human liver microsomes at 100 uM; format: ADME; method in brief: as §3
Cytochrome P450 2C9 = Cytochrome P450 2C9 (Homo sapiens, UniProt P11712); assay: Time dependent inhibition of CYP2C9 in human liver microsomes at 100 uM; format: ADME; method in brief: as §3
Cytochrome P450 2D6 = Cytochrome P450 2D6 (Homo sapiens, UniProt P10635); assay: Time dependent inhibition of CYP2D6 in human liver microsomes at 100 uM; format: ADME
Sequence of Cytochrome P450 2D6 (P10635 whole entry): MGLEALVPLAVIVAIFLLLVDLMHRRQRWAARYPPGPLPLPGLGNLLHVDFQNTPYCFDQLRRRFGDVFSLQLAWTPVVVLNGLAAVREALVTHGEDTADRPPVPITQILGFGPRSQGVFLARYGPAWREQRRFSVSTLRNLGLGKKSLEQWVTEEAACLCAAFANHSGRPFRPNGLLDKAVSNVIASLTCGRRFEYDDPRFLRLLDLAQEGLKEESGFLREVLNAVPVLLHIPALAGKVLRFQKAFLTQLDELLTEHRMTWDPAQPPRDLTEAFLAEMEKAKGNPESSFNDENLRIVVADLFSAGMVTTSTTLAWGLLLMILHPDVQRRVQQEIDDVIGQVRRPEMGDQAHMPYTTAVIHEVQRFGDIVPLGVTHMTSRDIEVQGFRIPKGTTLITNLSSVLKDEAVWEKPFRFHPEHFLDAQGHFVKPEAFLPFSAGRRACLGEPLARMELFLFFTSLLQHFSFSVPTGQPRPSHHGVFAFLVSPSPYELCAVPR
Method in brief: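 Pooled human liver microsomes with CYP probe substrates. Time-dependent inhibition was assessed across CYP1A2, 2B6, 2C8, 2C9, 2C19 and 2D6, with test compound at 100 μM.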

Rattus norvegicus = assay: Inhibition of LPS induced TNFalpha secretion in Sprague-Dawley rat assessed as decrease in TNFalpha level in serum at 3 mg/kg, po pretreated for 1 hr followed by LPS challenge measured after 1.5 hrs relative to control; format: functional
Method in brief: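 Male Sprague-Dawley rats, 6-8 weeks old, n = 6-9 per group. Test article was given orally at 0.3, 1, 3 or 30 mg/kg as a solution or suspension in 0.5% methylcellulose and 2% Tween 80 in water; controls received vehicle alone. Ultrapure LPS (0.01 mg/kg) was given iv 1 h later. Blood was drawn 1.5 h after challenge, and serum TNF was measured by MSD.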

Plasma [20] = assay: Free plasma concentration in Sprague-Dawley rat LPS model at 0.3 mg/kg, po after 2.5 hrs; format: ADME, organism-based; settings: in vivo
Method in brief: (§4)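 Male Sprague−Dawley rats, 6−8 weeks old, n = 6−9 per group. Dosed orally at 0.3, 1, 3 or 30 mg/kg in 0.5% methylcellulose/2% Tween 80 in water. Ultrapure LPS 0.01 mg/kg iv given 1 h after dosing. Plasma exposure taken 2.5 h after oral dosing and reported as free concentration using fraction unbound in rat plasma.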

Plasma [21] = assay: Free plasma concentration in Sprague-Dawley rat LPS model at 30 mg/kg, po after 2.5 hrs; format: ADME, organism-based; settings: in vivo; method in brief: as §4
[22] = biological target: Vascular endothelial growth factor receptor 2 (Homo sapiens, UniProt P35968); assay: Inhibition of human recombinant VEGFR2 using CAGAGAIETDKEYYTVKD as substrate after 60 mins by Lance method
Sequence of Vascular endothelial growth factor receptor 2 (P35968 whole entry): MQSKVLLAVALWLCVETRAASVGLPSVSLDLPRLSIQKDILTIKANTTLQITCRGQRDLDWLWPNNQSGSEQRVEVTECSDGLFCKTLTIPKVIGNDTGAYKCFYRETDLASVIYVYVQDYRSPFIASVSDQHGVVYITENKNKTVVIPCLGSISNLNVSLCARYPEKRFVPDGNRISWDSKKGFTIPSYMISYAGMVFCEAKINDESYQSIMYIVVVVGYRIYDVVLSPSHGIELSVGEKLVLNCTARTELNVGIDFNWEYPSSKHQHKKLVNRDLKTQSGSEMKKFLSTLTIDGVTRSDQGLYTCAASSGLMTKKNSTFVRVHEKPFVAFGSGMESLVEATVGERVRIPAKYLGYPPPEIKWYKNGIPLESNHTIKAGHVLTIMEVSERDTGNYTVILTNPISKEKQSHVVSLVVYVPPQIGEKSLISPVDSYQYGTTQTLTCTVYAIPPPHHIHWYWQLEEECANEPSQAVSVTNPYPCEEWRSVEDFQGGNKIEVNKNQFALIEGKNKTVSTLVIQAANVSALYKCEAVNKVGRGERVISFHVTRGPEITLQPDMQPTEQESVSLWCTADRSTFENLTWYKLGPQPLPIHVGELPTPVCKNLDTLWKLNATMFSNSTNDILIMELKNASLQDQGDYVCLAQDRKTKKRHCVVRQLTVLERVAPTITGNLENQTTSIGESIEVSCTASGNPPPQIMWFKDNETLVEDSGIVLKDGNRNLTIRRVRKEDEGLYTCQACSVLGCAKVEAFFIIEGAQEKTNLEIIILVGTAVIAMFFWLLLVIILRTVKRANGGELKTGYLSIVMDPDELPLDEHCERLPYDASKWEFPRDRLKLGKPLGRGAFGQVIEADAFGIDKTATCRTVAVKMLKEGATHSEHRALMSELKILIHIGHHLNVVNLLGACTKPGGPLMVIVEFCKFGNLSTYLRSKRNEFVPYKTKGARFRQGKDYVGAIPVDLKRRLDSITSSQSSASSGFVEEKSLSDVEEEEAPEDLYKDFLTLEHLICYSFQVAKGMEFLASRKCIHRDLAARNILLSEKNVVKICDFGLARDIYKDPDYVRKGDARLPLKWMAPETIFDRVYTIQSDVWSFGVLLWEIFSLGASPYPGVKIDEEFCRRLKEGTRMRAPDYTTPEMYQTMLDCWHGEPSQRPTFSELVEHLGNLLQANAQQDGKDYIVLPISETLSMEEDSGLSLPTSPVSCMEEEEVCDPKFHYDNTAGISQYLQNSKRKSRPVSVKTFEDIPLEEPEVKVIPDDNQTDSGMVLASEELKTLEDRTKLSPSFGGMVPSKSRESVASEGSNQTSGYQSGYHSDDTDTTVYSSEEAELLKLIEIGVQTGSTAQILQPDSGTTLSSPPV

Work on `CC[C@@H]1[C@H](F)C(=O)N[C@@H]1COc1nccc2cc(C(N)=O)c(OC)cc12` [ZIMLOVISERTIB] yielded a microsomal CLint [1] of 25 µL/min/mg, a Papp A→B [2] of 9.6 ×10⁻⁶ cm/s and a logD [3] of 2. For the same compound, the fraction unbound [4] was 0.3, the solubility [5] was 62 µg/mL (≈ 172 µM) and the solubility [6] was 65 µg/mL (≈ 180 µM). For the same compound, the half-life [7] was 1.4 to 2.1 h, the half-life [8] was 1.1 h and the half-life [9] was 4 h. For the same compound, the half-life [10] was 6.2 h, the inhibition at 3 µM (CYP2C9) was less than 5% and the clearance (Cynomolgus monkey) was 10 mL/min/kg. The Vd [11] was 1.8 L/kg, the Vd [12] was 0.95 L/kg and the inhibition [13] was 100%. The inhibition [14] was greater than 70%, the inhibition [15] was greater than 70% and the inhibition [16] was greater than 50%. For the same compound, the inhibition [17] was greater than 50%, the inhibition [18] was greater than 50% and the inhibition [19] was greater than 50%. For the same compound, the inhibition at 100 µM (hERG (KCNH2)) was 25%, the TDI (Cytochrome P450 1A2) was “Not Active” and the TDI (Cytochrome P450 2B6) was “Not Active”. The TDI (Cytochrome P450 2C8) was “Not Active”, the TDI (Cytochrome P450 2C9) was “Not Active” and the TDI (Cytochrome P450 2D6) was “Not Active”. For the same compound, the inhibition in vivo at 3 mg/kg (Rattus norvegicus) was 60%, the “Cp(f)” value (Plasma [20]) was 2.1 nM and the “Cp(f)” value (Plasma [21]) was 150 nM. For the same compound, the IC50 [22] was 5.33 µM.
